Published values of several laboratories.
Target: Tyrosine-protein kinase TXK (TXK, Homo sapiens, UniProt P42681)
Sequence (P42681 1-527, as in one of the studies): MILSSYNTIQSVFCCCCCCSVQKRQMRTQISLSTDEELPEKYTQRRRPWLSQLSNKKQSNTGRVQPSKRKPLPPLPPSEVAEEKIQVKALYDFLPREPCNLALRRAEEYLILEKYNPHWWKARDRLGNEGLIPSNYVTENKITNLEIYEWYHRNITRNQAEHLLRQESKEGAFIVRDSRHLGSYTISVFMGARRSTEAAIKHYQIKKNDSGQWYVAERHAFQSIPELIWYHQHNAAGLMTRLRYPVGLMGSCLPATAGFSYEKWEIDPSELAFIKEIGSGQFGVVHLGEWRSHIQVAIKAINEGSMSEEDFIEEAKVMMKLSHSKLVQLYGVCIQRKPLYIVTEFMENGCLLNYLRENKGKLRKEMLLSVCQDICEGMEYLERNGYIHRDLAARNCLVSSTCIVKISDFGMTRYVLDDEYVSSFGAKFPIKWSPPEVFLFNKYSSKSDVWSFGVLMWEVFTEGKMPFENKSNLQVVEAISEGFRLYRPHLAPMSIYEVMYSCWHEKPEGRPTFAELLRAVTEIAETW

| SMILES | test | setting | quantity | value |
| --- | --- | --- | --- | --- |
| Cn1cncc1[C@](O)(COc1ccc(C#N)cc1-c1ccc(OC(F)(F)F)cc1)c1ccc(C#N)cc1 | binding, competition with immobilised ligand | 1 µM | remaining binding | 87% |
| Nc1ncc(-c2nc(N3CCOCC3)nc(N3CCOCC3)n2)c(C(F)F)n1 | binding, competition with immobilised ligand | 10 µM | remaining binding | 56% |
| N#CC1(c2ccccn2)CCN(Cc2cc(C(=O)O)c(=O)n3ccccc23)CC1 | binding, competition with immobilised ligand | 1 µM | remaining binding | 100% |
| CC(C)(C)c1cc(C=C(C#N)C#N)cc(Br)c1O | enzyme activity, inhibitor | 0.5 µM | remaining activity | 108% |
| Cc1nn(C)cc1-c1nc2c(N3CCN(Cc4ccc(Cl)cc4)CC3)c(Cl)cnc2[nH]1 | binding, competition with immobilised ligand | 1 µM | remaining binding | 100% |
| O=c1[nH]c2ccccc2n1C1CCN(Cc2ccc(-c3[nH]c4cc5ncnc5cc4nc3-c3ccccc3)cc2)CC1 | enzyme activity | 0.5 µM | remaining activity | 104% |
| COc1cc(Nc2ncc(F)c(Nc3ccc4c(n3)NC(=O)C(C)(C)O4)n2)cc(OC)c1OC | binding | 10 µM | inhibition | 90% |
| COc1ncccc1-c1cnn2ccc(N3CCN(C(=O)OC(C)C)CC3)nc12 | binding, competition with immobilised ligand | 1 µM | remaining binding | 74% |
